Results reported in ChEMBL document CHEMBL3611976, “Synthesis of new 4-phenylpyrimidine-2(1H)-thiones and their potency to inhibit COX-1 and COX-2” (Eur J Med Chem, 2015).
Active and inactive are the calls of the source. The calls are words filed in the database; no cut-off is given here.

Tests used:
[1] = Downregulation of NF-kappaB1 gene expression in differentiated human THP1 cells stimulated with LPS at 50 ug/ml preincubated for 1 hr followed by LPS stimulation measured after 3 hrs by real-time PCR analysis; type: functional, cell-based; conditions: THP-1
In short: (§1)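 THP-1 monocytes differentiated to macrophages with 12 nM PMA for 48 h. Cells were treated with compound ([…]) for 1 h, with 0.1% DMSO as calibrator. They were then stimulated with LPS O55:B5 at 7.5 ng/ml, except the DMSO well, for another 3 h. Cells were washed twice with cold PBS. Total RNA was extracted and reverse-transcribed. TaqMan qPCR was run in duplicate with GAPDH as reference.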

[2] = biological target: T1, Prostaglandin G/H synthase 2 (Homo sapiens) (UniProt P35354); assay: Inhibition of COX2 in differentiated human THP1 cells assessed as […] LPS-induced COX2 gene expression at 50 ug/ml preincubated for 1 hr followed by LPS induction measured after 3 hrs by real-time PCR analysis; type: cell-based; conditions: THP-1; in short: as §1
T1 sequence (whole entry): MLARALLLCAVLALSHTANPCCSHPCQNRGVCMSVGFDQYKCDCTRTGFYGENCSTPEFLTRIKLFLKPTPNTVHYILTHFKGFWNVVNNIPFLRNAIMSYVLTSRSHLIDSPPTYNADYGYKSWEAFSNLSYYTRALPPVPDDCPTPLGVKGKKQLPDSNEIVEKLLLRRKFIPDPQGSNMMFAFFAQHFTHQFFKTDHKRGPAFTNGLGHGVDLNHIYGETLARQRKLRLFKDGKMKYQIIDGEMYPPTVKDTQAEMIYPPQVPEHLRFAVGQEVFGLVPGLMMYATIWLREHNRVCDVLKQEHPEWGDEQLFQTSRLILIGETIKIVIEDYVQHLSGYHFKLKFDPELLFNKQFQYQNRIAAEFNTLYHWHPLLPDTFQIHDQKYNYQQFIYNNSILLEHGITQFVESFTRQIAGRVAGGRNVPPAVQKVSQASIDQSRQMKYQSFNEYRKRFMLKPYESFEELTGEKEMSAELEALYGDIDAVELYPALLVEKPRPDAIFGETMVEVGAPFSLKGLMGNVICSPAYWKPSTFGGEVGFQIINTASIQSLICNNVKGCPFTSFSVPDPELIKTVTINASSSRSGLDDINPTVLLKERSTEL

[3] = biological target: Prostaglandin G/H synthase 1 (Ovis aries) (UniProt P05979); assay: Inhibition of ram seminal vesicles COX-1 using arachidonic acid as substrate at 50 ug/ml preincubated for 5 mins followed by substrate addition after 20 mins by competitive PGE2 EIA method
Chain of Prostaglandin G/H synthase 1 (Ovis aries) (P05979 whole entry, looked up): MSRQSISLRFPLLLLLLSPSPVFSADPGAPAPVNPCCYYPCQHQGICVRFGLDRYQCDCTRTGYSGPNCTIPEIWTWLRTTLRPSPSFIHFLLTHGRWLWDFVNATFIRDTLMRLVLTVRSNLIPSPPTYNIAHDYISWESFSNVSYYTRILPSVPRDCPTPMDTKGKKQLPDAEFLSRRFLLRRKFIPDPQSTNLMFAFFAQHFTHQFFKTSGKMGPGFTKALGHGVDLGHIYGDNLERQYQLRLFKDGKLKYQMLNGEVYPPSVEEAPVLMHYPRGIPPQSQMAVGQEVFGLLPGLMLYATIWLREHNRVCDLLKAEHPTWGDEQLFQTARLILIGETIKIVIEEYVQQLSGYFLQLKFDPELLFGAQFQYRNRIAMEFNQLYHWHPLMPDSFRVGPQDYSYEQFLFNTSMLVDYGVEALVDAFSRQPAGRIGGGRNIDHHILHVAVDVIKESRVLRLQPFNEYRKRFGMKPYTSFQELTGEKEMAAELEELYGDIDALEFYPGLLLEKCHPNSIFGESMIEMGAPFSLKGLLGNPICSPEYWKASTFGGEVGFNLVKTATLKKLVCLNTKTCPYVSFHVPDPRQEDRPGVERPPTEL

[4] = biological target: T2, Prostaglandin G/H synthase 2 (Ovis aries, UniProt P79208); assay: Inhibition of sheep placental cotyledons COX-2 using arachidonic acid as substrate preincubated for 5 mins followed by substrate addition after 20 mins by competitive PGE2 EIA method
T2 sequence (P79208 whole entry): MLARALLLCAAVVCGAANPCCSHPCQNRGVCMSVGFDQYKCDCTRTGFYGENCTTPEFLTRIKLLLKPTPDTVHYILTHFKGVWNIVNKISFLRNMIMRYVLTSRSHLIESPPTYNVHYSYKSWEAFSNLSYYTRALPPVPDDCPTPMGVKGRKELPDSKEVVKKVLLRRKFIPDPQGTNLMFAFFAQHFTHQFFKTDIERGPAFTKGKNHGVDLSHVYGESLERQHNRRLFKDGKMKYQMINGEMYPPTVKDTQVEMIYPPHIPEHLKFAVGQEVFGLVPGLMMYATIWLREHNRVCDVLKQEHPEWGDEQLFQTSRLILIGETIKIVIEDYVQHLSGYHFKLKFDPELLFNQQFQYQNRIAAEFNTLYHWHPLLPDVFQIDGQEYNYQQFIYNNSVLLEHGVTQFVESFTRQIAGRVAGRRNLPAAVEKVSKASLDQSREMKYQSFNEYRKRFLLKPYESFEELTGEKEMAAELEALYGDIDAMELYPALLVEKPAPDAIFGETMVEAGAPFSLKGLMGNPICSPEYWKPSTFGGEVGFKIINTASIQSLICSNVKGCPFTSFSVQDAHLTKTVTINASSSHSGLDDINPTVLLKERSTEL
In short: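 Purified sheep placental PGHS-2 at 0.2 units/well in 0.1 M Tris/HCl with 18 mM epinephrine hydrogen tartrate, hematin and Na EDTA. Samples were preincubated for 5 min at room temperature, then arachidonic acid in ethanol was added to start the reaction. After 20 min at 37 °C the reaction was stopped with 10% formic acid. PGE2 was measured by competitive EIA absorbance, and inhibition was calculated relative to a blank.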

Row | inhibition [3] | IC50 [4] | Compound | Activity [1] | inhibition [2]
1 | 53% | 50 µM | CC1=CC(c2ccccc2[N+](=O)[O-])NC(=S)N1 (racemic) | Active | Active
2 | inactive | – | CC1=CC(C(C)C)NC(=S)N1 (racemic) | – | –
3 | 15.4% | – | CC1=CC(c2ccc(Br)cc2)NC(=S)N1 (racemic) | – | –
4 | 0.92% | – | CC1=CC(c2ccc(C(F)(F)F)cc2)NC(=S)N1 (racemic) | – | –
5 | 10.3% | – | CC1=CC(c2ccc(Cl)cc2)NC(=S)N1 (racemic) | – | –
6 | inactive | – | CC1=CC(c2ccc(Cl)cc2Cl)NC(=S)N1 (racemic) | – | –
7 | inactive | – | CC1=CC(c2ccc(F)cc2)NC(=S)N1 (racemic) | – | –
8 | 29.8% | – | CC1=CC(c2ccc([N+](=O)[O-])cc2)NC(=S)N1 (racemic) | – | –
9 | 3.06% | – | CC1=CC(c2ccccc2Cl)NC(=S)N1 (racemic) | – | –
10 | 33.2% | – | COc1ccc(C2C=C(C)NC(=S)N2)cc1 (racemic) | – | –

Row | Compound | inhibition [3] | IC50 [4] | Activity [1] | inhibition [2]
11 | CC1=CC(c2ccccc2)NC(=S)N1 (stereo unspecified) | inactive | – | Active | Active
